Measurements: ChEMBL document CHEMBL3108717, “Dysideanones A-C, unusual sesquiterpene quinones from the South China Sea sponge Dysidea avara” (J Nat Prod, 2014)
≈ marks a conversion by molar mass, not a printed value. Calls of active or inactive are those of the source. The calls are words filed in the database; no cut-off is given here.

Experiments:
Candida albicans = test: Antifungal activity against Candida albicans at 1 mg/mL; type: functional, organism-based
Staphylococcus aureus [1] = test: Antibacterial activity against Staphylococcus aureus at 1 mg/mL; type: functional, organism-based
HeLa = test: Cytotoxicity against human HeLa cells after 48 hrs by MTT assay; type: functional, cell-based
In short: (§1)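 MTT assay. Cells grown in RPMI1640 or DMEM with 10% fetal bovine serum at 37 °C, 5% CO2. Adherent cells allowed to attach 12 h before dosing; suspended cells seeded at dosing, initial density 1 × 10^5 cells/mL. Tested at 1, 10, 50 and 100 μM for 48 h in triplicate, 5-fluorouracil as positive control. Cells solubilized with DMSO, OD read at 595 nm. IC50 taken from mean-OD versus concentration curves.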

Rhodotorula glutinis = test: Antifungal activity against Rhodotorula glutinis at 1 mg/mL; type: functional, organism-based
HepG2 = test: Cytotoxicity against human HepG2 cells after 48 hrs by MTT assay; type: functional, cell-based; conditions: HepG2, 48 h; in short: as §1
Bacillus subtilis = test: Antibacterial activity against Bacillus subtilis at 1 mg/mL; type: functional, organism-based
Aspergillus niger = test: Antifungal activity against Aspergillus niger at 1 mg/mL; type: functional, organism-based
Staphylococcus aureus [2] = test: Antibacterial activity against methicillin/multi-drug-resistant Staphylococcus aureus assessed as growth inhibition; type: functional

Compound	Activity (Candida albicans)	Activity (Staphylococcus aureus [1])	IC50 (HeLa)	Activity (Rhodotorula glutinis)	IC50 (HepG2)	Activity (Bacillus subtilis)	Activity (Aspergillus niger)	MIC50 (Staphylococcus aureus [2])
C=C1CC[C@@H]2C3=C(C[C@]4(C)[C@@H](C)CC[C@@]1(C)[C@@H]24)C(=O)C(OCC)=CC3=O	inactive	inactive	7.1 µM	inactive	9.4 µM	inactive	inactive	–
CC1=CC[C@H]2[C@H]3[C@](C)(CC4=CC(=O)C=C[C@@]42O)[C@@H](C)CC[C@]13C	inactive	inactive	–	inactive	–	inactive	inactive	–
CC1=CCC[C@H]2[C@]3(C)CC4=CC(=O)C=C[C@@]4(O)[C@]3(C)CC[C@]12C	inactive	inactive	–	inactive	–	inactive	inactive	–
O=c1[nH]cc(F)c(=O)[nH]1 [FLUOROURACIL]	–	–	2.3 µM	–	7.6 µM	–	–	–
C=C1[C@H]2C[C@]3(C)C(C)=CCC[C@H]3[C@]1(C)CC1=C2C(=O)C=C(OCC)C1=O	–	–	–	–	–	–	–	0.2 µg/mL (≈ 0.567 µM)
